In ChEMBL document CHEMBL1134511, “Development of potent non-carbohydrate imidazole-based small molecule selectin inhibitors with antiinflammatory activity” (J Med Chem, 2001) one finds IC50 data, which are given here for nine compounds.

pIC50: −log10 of the molar value. A value given as a limit tells only on which side of the number the result lay.

The target in experiment [1] is T1, P-selectin (Homo sapiens, UniProt P16109).
T1 sequence (P16109 whole entry): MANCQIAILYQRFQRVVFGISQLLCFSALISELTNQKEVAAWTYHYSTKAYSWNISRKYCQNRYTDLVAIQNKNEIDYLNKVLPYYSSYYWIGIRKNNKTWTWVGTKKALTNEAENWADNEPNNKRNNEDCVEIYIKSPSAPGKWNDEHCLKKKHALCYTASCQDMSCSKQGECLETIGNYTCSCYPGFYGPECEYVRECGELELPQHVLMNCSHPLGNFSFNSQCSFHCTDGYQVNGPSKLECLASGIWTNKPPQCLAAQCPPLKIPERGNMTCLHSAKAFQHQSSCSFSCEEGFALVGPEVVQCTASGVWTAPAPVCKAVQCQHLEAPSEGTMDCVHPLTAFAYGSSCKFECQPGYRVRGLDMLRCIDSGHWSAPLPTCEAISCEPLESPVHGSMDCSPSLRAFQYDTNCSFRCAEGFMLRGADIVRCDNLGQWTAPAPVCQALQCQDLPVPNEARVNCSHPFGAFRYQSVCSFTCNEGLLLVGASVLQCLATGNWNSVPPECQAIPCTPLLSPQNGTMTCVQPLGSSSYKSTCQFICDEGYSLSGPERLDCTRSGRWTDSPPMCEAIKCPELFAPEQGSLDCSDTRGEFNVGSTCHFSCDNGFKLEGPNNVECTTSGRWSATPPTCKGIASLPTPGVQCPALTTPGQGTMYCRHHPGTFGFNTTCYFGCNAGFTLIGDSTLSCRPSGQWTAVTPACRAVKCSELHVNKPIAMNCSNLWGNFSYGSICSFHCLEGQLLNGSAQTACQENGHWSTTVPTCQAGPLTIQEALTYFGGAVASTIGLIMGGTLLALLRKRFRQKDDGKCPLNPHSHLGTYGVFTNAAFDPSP
The experiment can be described thus: Inhibitory activity against P-selectin using cell-selectin protein assay.

For experiment [2], the target named is T1, P-selectin. The experiment can be described thus: Inhibitory activity against P-selectin using ELISA-based assay. In outline: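 P-selectin–IgG chimera precomplexed with biotinylated goat F(ab')2 anti-human IgG and streptavidin–alkaline phosphatase, preincubated with compound 30 min RT in 50 mM imidazole pH 7.2, 1% BSA, 1 mM CaCl2. Mix added to sialyl Lewis^x pentaceramide-coated (40-100 pmol/well), BSA-blocked wells, 45 min 37 °C. p-Nitrophenyl phosphate read at 405 nm; chimera-free background subtracted; duplicate/triplicate; IC50 from % inhibition.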

Experiment [3] has as its target T2, E-selectin (Homo sapiens, UniProt P16581).
T2 sequence (P16581 whole entry): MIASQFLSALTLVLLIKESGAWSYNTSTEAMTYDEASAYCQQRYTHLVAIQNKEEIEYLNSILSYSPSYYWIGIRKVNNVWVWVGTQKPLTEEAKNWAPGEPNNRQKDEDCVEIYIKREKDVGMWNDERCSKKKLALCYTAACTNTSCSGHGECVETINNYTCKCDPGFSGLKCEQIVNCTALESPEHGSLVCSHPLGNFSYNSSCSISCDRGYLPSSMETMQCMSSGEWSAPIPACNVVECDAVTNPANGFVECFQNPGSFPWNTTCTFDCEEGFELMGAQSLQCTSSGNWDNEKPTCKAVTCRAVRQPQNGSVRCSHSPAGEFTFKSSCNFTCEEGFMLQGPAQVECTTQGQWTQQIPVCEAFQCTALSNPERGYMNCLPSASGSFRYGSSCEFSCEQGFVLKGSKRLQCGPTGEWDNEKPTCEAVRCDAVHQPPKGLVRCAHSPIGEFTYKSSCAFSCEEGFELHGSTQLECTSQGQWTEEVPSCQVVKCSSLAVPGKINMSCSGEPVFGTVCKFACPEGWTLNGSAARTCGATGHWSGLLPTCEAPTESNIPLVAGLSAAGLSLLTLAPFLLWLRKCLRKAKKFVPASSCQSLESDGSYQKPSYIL
As to the kind of experiment: Inhibitory activity against Selectin E using cell-cell assay; Not active. Type of experiment: functional. Put shortly: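 HUVEC monolayers (≤4-5 passages, gelatin-coated wells) activated on assay day with 10 ng/mL IL-1β as native E-selectin source. Compounds at 2× in cold RPMI preincubated 20 min 4 °C in triplicate; BCECF-AM-labelled HL60 cells (2 × 10⁶ cells/mL) added, 30 min 4 °C. Unbound cells washed off, bound cells read by fluorescence; IC50 by Probit analysis.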

For experiment [4], the target named is T1, P-selectin. As to the kind of experiment: Inhibitory activity against P-selectin using cell-cell assay; Not active. The experiment is classed as functional. In outline:
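CHO cells stably transfected with human P-selectin, plated the day before, used as monolayers. Compounds added at 2× in cold RPMI, 20 min 4 °C; BCECF-AM-labelled HL60 cells (2 × 10⁶ cells/mL) then adhered 30 min at 4 °C. Unbound cells washed off, bound cells read by fluorescence; triplicates; IC50 by Probit analysis.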

Regarding `CCCCCCCCCCCCCCCCNC(=O)/C=C/c1ccc(-c2[nH]cnc2-c2ccc(/C=C/C(=O)O)cc2)cc1`, the pIC50 (usually the negative decadic logarithm of the IC50, by convention in mol/L) in experiment [1] is 4.40; in experiment [2] it was 4.77.

For the compound `CCCCCCCCCCCCCCCCNC(=O)/C=C/c1ccc(-c2[nH]c(-c3ccc(-c4cc(C(=O)O)on4)cc3)nc2-c2ccc(/C=C/C(=O)O)cc2)cc1`, the pIC50 in experiment [1] is 5.57; in experiment [2], 6.89.

On to `O=C(O)/C=C/c1ccc(-c2nc(-c3ccc(/C=C/C(=O)NCCCc4ccccc4)cc3)c(-c3ccc(C4=NOC(C(=O)O)C4)cc3)[nH]2)cc1` (stereo not given), for which the results for the pIC50 in experiment [1] and in experiment [2] were 4.68 and 4.00, respectively.

Take `CCCCCCCCCCCCNC(=O)/C=C/c1ccc(-c2[nH]c(-c3ccc(-c4cc(C(=O)O)on4)cc3)nc2-c2ccc(/C=C/C(=O)O)cc2)cc1`: the results for the pIC50 in experiment [1] and in experiment [2] were 3.54 and 5.52, respectively. Moreover, in experiment [3], the IC50 result is reported as “Not Active”.

In experiment [1], `CCCCCCN(CCCCCC)C(=O)/C=C/c1ccc(-c2[nH]cnc2-c2ccc(/C=C/C(=O)O)cc2)cc1` gave a pIC50 of 4.68. Moreover, the IC50 result in experiment [3] and in experiment [4] was “Not Active” in each case.

Take `CC(=O)N[C@H]1[C@H]([C@H](O)[C@H](O)CO)O[C@@](O[C@H]2[C@@H](O)[C@@H](CO)O[C@@H](O[C@@H]([C@H](O[C@@H]3O[C@@H](C)[C@@H](O)[C@@H](O)[C@@H]3O)[C@H](C=O)NC(C)=O)[C@H](O)CO)[C@@H]2O)(C(=O)O)C[C@@H]1O` [SIALYL LEWIS X]: in experiment [2], the pIC50 is below 6.00.

Regarding `CCCCCCCc1ccc(NC(=O)/C=C/c2ccc(-c3[nH]cnc3-c3ccc(/C=C/C(=O)O)cc3)cc2)cc1`, the results for the pIC50 in experiment [1] and in experiment [2] were 4.36 and 4.80, respectively.

Turning to `CCCCCCCCCCCCCCCCNC(=O)/C=C/c1ccc(-c2[nH]c(-c3ccc(C4=NOC(C(=O)O)C4)cc3)nc2-c2ccc(/C=C/C(=O)O)cc2)cc1` (stereo not given), the pIC50 in experiment [1] was 5.05; in experiment [2] it was 6.54.

For `O=C(/C=C/c1ccc(-c2nc(-c3ccc(N4CCCC4)cc3)[nH]c2-c2ccc(C3=NOC(C(=O)O)C3)cc2)cc1)NCCCc1ccccc1` (stereo not given), the pIC50 in experiment [1] was 4.30; in experiment [2], 4.47. The IC50 entry in experiment [4] is “Not Active”.
